From ChEMBL document CHEMBL4011622, “The Structure-Activity Relationship of a Tetrahydroisoquinoline Class of N-Methyl-d-Aspartate Receptor Modulators that Potentiates GluN2B-Containing N-Methyl-d-Aspartate Receptors” (J Med Chem, 2017)

These molecules were tested against T1, Glutamate NMDA receptor; Grin1/Grin2b (Rattus norvegicus) (UniProt P35439+Q00960) (assay: Positive allosteric modulation of recombinant rat GluN1/GluN2B receptor expressed in xenopus laevis oocyte assessed as potentiation of glutamate and glycine-induced current response at 30 uM at holding potential -40mV by two electrode voltage clamp method relative to control).
Method in brief: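 Two-electrode voltage clamp at -40 mV, 23°C, pH 7.4 Ba²⁺ recording solution, on Xenopus oocytes expressing rat NMDA receptors. Currents were evoked by 100 µM glutamate plus 30 µM glycine, with compound co-applied (DMSO 0.05–0.5% final). […] Each compound used at least 4 oocytes from at least 2 frogs.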
With CCOc1ccc(OCC2c3ccc(OC(C)C)cc3CCN2C(=S)c2cccc(C(F)(F)F)c2)cc1 (configuration not stated) the Emax was 190%. Work on COc1ccc(OCC2c3ccc(OC4CCCCC4)cc3CCN2C(=O)c2cccc(Cl)c2)cc1 (configuration not stated) yielded an Activity of 259% and an Emax of 265%. Molecule CCOc1ccc(OCC2c3ccc(OC(C)C)cc3CCN2C(=S)c2cccc(F)c2)cc1 (configuration not stated) has an Emax of 184%. CCOc1ccc(OC[C@@H]2c3ccc(OC(C)C)cc3CCN2C(=S)c2cccc(F)c2)cc1 was tested, and the Emax was 213%. Molecule COc1cccc(OCC2c3ccc(OC(C)C)cc3CCN2C(=O)c2cccc(Cl)c2)c1 (configuration not stated) has an Activity of 99%. COc1ccc(OCC2c3ccc(N4CCCCC4)cc3CCN2C(=O)c2cccc(Cl)c2)cc1 (configuration not stated) was tested, and the Activity was 213% and the Emax was 221%. CCOc1ccc(OCC2c3ccc(OC(C)C)cc3CCN2C(=S)c2cccc(Br)c2)cc1 (configuration not stated) gave an Emax of 174%. Work on COc1ccc(OCC2c3ccc(N(C)C)cc3CCN2C(=O)c2cccc(Cl)c2)cc1 (configuration not stated) yielded an Activity of 127%.

These molecules were tested against Glutamate NMDA receptor; Grin1/Grin2c (Rattus norvegicus) (UniProt P35439+Q00961) (assay: Positive allosteric modulation of recombinant rat GluN1/GluN2C receptor expressed in xenopus laevis oocyte assessed as potentiation of glutamate and glycine-induced current response at 30 uM at holding potential -40mV by two electrode voltage clamp method relative to control).
Method in brief: (§1)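 Two-electrode voltage clamp at -40 mV, 23°C, pH 7.4 Ba²⁺ recording solution, on Xenopus oocytes expressing rat NMDA receptors. Currents were evoked by 100 µM glutamate plus 30 µM glycine, with compound co-applied (DMSO 0.05–0.5% final). Each compound used at least 4 oocytes from at least 2 frogs.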
In the case of CCOc1ccc(OCC2c3ccc(OC(C)C)cc3CCN2C(=S)c2cccc(C(F)(F)F)c2)cc1 (configuration not stated), the Emax is reported as 141%. For COc1ccc(OCC2c3ccc(OC4CCCCC4)cc3CCN2C(=O)c2cccc(Cl)c2)cc1 (configuration not stated), the Activity was 222% and the Emax was 225%. For CCOc1ccc(OCC2c3ccc(OC(C)C)cc3CCN2C(=S)c2cccc(F)c2)cc1 (configuration not stated), the Emax was 170%. CCOc1ccc(OC[C@@H]2c3ccc(OC(C)C)cc3CCN2C(=S)c2cccc(F)c2)cc1 was tested, and the Emax was 154%. COc1cccc(OCC2c3ccc(OC(C)C)cc3CCN2C(=O)c2cccc(Cl)c2)c1 (configuration not stated) gave an Activity of 132% and an Emax of 132%. COc1ccc(OCC2c3ccc(N4CCCCC4)cc3CCN2C(=O)c2cccc(Cl)c2)cc1 (configuration not stated) was tested, and the Activity was 289% and the Emax was 313%. With CCOc1ccc(OCC2c3ccc(OC(C)C)cc3CCN2C(=S)c2cccc(Br)c2)cc1 (configuration not stated) the Emax was 166%. Molecule COc1ccc(OCC2c3ccc(N(C)C)cc3CCN2C(=O)c2cccc(Cl)c2)cc1 (configuration not stated) has an Activity of 288% and an Emax of 315%.

The molecules below were run against Ionotropic glutamate receptor NMDA 1/2D (Rattus norvegicus) (UniProt P35439+Q62645) (assay: Positive allosteric modulation of recombinant rat GluN1/GluN2D receptor expressed in xenopus laevis oocyte assessed as potentiation of glutamate and glycine-induced current response at 30 uM at holding potential -40mV by two electrode voltage clamp method relative to control).
Method in brief: as §1
CCOc1ccc(OCC2c3ccc(OC(C)C)cc3CCN2C(=S)c2cccc(C(F)(F)F)c2)cc1 (configuration not stated) was tested, and the Emax was 128%. Work on COc1ccc(OCC2c3ccc(OC4CCCCC4)cc3CCN2C(=O)c2cccc(Cl)c2)cc1 (configuration not stated) yielded an Activity of 309% and an Emax of 317%. CCOc1ccc(OCC2c3ccc(OC(C)C)cc3CCN2C(=S)c2cccc(F)c2)cc1 (configuration not stated) showed an Emax of 159%. Work on CCOc1ccc(OC[C@@H]2c3ccc(OC(C)C)cc3CCN2C(=S)c2cccc(F)c2)cc1 yielded an Emax of 179%. With COc1cccc(OCC2c3ccc(OC(C)C)cc3CCN2C(=O)c2cccc(Cl)c2)c1 (configuration not stated) the Activity was 125% and the Emax was 125%. Work on COc1ccc(OCC2c3ccc(N4CCCCC4)cc3CCN2C(=O)c2cccc(Cl)c2)cc1 (configuration not stated) yielded an Activity of 418% and an Emax of 464%. In the case of CCOc1ccc(OCC2c3ccc(OC(C)C)cc3CCN2C(=S)c2cccc(Br)c2)cc1 (configuration not stated), the Emax is reported as 135%. Work on COc1ccc(OCC2c3ccc(N(C)C)cc3CCN2C(=O)c2cccc(Cl)c2)cc1 (configuration not stated) yielded an Activity of 322% and an Emax of 349%.

Each molecule was assayed against Glutamate NMDA receptor; Grin1/Grin2b (Rattus norvegicus, UniProt P35439+Q00960) (assay: Positive allosteric modulation of recombinant rat GluN1/GluN2B receptor expressed in xenopus laevis oocyte assessed as potentiation of glutamate and glycine-induced current response at holding potential -40mV by two electrode voltage clamp method).
Method in brief: as §1
With CCOc1ccc(OCC2c3ccc(OC(C)C)cc3CCN2C(=S)c2cccc(C(F)(F)F)c2)cc1 (configuration not stated) the EC50 was 0.72 µM. For COc1ccc(OCC2c3ccc(OC4CCCCC4)cc3CCN2C(=O)c2cccc(Cl)c2)cc1 (configuration not stated), the EC50 was 2.7 µM. For CCOc1ccc(OCC2c3ccc(OC(C)C)cc3CCN2C(=S)c2cccc(F)c2)cc1 (configuration not stated), the EC50 was 0.55 µM. CCOc1ccc(OC[C@@H]2c3ccc(OC(C)C)cc3CCN2C(=S)c2cccc(F)c2)cc1 was tested, and the EC50 was 0.49 µM. Molecule COc1ccc(OCC2c3ccc(N4CCCCC4)cc3CCN2C(=O)c2cccc(Cl)c2)cc1 (configuration not stated) has an EC50 of 4.9 µM. Molecule CCOc1ccc(OCC2c3ccc(OC(C)C)cc3CCN2C(=S)c2cccc(Br)c2)cc1 (configuration not stated) has an EC50 of 0.34 µM.

The molecules below were run against Glutamate NMDA receptor; Grin1/Grin2c (Rattus norvegicus, UniProt P35439+Q00961) (assay: Positive allosteric modulation of recombinant rat GluN1/GluN2C receptor expressed in xenopus laevis oocyte assessed as potentiation of glutamate and glycine-induced current response at holding potential -40mV by two electrode voltage clamp method).
Method in brief: as §1
CCOc1ccc(OCC2c3ccc(OC(C)C)cc3CCN2C(=S)c2cccc(C(F)(F)F)c2)cc1 (configuration not stated) gave an EC50 of 0.35 µM. COc1ccc(OCC2c3ccc(OC4CCCCC4)cc3CCN2C(=O)c2cccc(Cl)c2)cc1 (configuration not stated) was tested, and the EC50 was 1.2 µM. CCOc1ccc(OCC2c3ccc(OC(C)C)cc3CCN2C(=S)c2cccc(F)c2)cc1 (configuration not stated) was tested, and the EC50 was 1.4 µM. Work on CCOc1ccc(OC[C@@H]2c3ccc(OC(C)C)cc3CCN2C(=S)c2cccc(F)c2)cc1 yielded an EC50 of 0.38 µM. COc1cccc(OCC2c3ccc(OC(C)C)cc3CCN2C(=O)c2cccc(Cl)c2)c1 (configuration not stated) was tested, and the EC50 was 6.2 µM. COc1ccc(OCC2c3ccc(N4CCCCC4)cc3CCN2C(=O)c2cccc(Cl)c2)cc1 (configuration not stated) was tested, and the EC50 was 2.3 µM. For CCOc1ccc(OCC2c3ccc(OC(C)C)cc3CCN2C(=S)c2cccc(Br)c2)cc1 (configuration not stated), the EC50 was 0.94 µM. With COc1ccc(OCC2c3ccc(N(C)C)cc3CCN2C(=O)c2cccc(Cl)c2)cc1 (configuration not stated) the EC50 was 4 µM.

Each molecule was assayed against Ionotropic glutamate receptor NMDA 1/2D (Rattus norvegicus, UniProt P35439+Q62645) (assay: Positive allosteric modulation of recombinant rat GluN1/GluN2D receptor expressed in xenopus laevis oocyte assessed as potentiation of glutamate and glycine-induced current response at holding potential -40mV by two electrode voltage clamp method).
Method in brief: as §1
With CCOc1ccc(OCC2c3ccc(OC(C)C)cc3CCN2C(=S)c2cccc(C(F)(F)F)c2)cc1 (configuration not stated) the EC50 was 0.45 µM. COc1ccc(OCC2c3ccc(OC4CCCCC4)cc3CCN2C(=O)c2cccc(Cl)c2)cc1 (configuration not stated) gave an EC50 of 1.9 µM. CCOc1ccc(OCC2c3ccc(OC(C)C)cc3CCN2C(=S)c2cccc(F)c2)cc1 (configuration not stated) was tested, and the EC50 was 1.2 µM. CCOc1ccc(OC[C@@H]2c3ccc(OC(C)C)cc3CCN2C(=S)c2cccc(F)c2)cc1 gave an EC50 of 0.58 µM. With COc1cccc(OCC2c3ccc(OC(C)C)cc3CCN2C(=O)c2cccc(Cl)c2)c1 (configuration not stated) the EC50 was 5.4 µM. COc1ccc(OCC2c3ccc(N4CCCCC4)cc3CCN2C(=O)c2cccc(Cl)c2)cc1 (configuration not stated) was tested, and the EC50 was 4 µM. CCOc1ccc(OCC2c3ccc(OC(C)C)cc3CCN2C(=S)c2cccc(Br)c2)cc1 (configuration not stated) showed an EC50 of 0.28 µM. For COc1ccc(OCC2c3ccc(N(C)C)cc3CCN2C(=O)c2cccc(Cl)c2)cc1 (configuration not stated), the EC50 was 4.4 µM.

The molecules below were run against T1, Glutamate NMDA receptor; Grin1/Grin2b (Rattus norvegicus) (assay: Positive allosteric modulation of recombinant rat GluN1/GluN2B receptor expressed in xenopus laevis oocyte assessed as compound concentration required to show two fold increase in glutamate and glycine-induced current response at holding potential -40mV by two electrode voltage clamp method).
CCOc1ccc(OC[C@@H]2c3ccc(OC(C)C)cc3CCN2C(=S)c2cccc(F)c2)cc1 gave a CD of 1.4 µM.
